# Assay outcomes: PubChem, The Scripps Research Institute Molecular Screening Center
# This is a sample that favours compounds with a hit; in the whole collection about 2.5% have one here.
# PRMT1 inh: PRMT1 (human) inhibition, primary screen | AID 652257 | actives 1.3% (n = 370,000) | recombinant PRMT1, activity-based probe fluorescence polarization | Q99873 | inhibition, % at 2.79 µM;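 active = inhibition above about 21% made by adding two undisclosed values, limit read from the data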
# Target sequence (Q99873 whole entry, looked up): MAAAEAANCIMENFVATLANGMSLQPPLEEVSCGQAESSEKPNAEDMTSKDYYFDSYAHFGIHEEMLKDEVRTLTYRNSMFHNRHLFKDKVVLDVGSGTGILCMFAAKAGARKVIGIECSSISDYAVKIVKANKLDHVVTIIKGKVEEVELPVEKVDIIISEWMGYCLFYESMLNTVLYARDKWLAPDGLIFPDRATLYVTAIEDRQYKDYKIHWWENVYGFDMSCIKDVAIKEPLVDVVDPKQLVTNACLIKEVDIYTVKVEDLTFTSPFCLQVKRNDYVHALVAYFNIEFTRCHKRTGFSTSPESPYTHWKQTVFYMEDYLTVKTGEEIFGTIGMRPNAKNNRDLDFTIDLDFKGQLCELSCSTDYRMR
# SIAE primary: blocks human sialic acid acetylesterase | SIAE FP-Rh probe binding, fluorescence polarization | inhibition, % at 9.66 µM | actives 0.69% (n = 370,000);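 active = inhibition above a cutoff: mean of compounds within the control limits plus 3 SD of those, cut at about 17% in these data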;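 note: 0% = plate median of compound wells and 100% = probe without SIAE protein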
# TCR-CD3 inh: inhibitors of human TCR-CD3 interaction | inhibition, % at 9.4 µM | AID 651800 | TAMRA-labeled TCR probe fluorescence, biochemical | actives 0.37% (n = 360,000); in the data active = inhibition above about 19%;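 note: recombinant mutant TCR 2C K166C tagged with TAMRA read by polarization; 0% = receptor in buffer alone and 100% = receptor with positive control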
# HTRA1 inh: blocks human HTRA1 serine peptidase; actives 0.5% (n = 340,000); AID 504803; recombinant HTRA1, FP-rhodamine activity-based probe, fluorescence polarization; inhibition, % at 5.96 µM; Q92743; in the data active = inhibition above about 36%;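 note: 0% = enzyme with DMSO and 100% = wells lacking enzyme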
# mABHD4 FP: inhibits mouse alpha/beta hydrolase domain 4. inhibition, % at 8.92 µM. Q8VD66. purified mABHD4, FP-Rh probe fluorescence polarization. actives 0.54% (n = 370,000);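 active = inhibition exceeding the mean over every tested compound plus 3 SD, cut at about 30% in these data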;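 note: 0% = plate median of compound wells and 100% = S159A mutant with DMSO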
#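 system = mouse ABHD4 enzyme, wild type | medium = HEPES pH 7.0, NaCl, Pluronic buffer | also added = FP-Rh probe | incubation = Enzyme–compound pre-incubation 45 min, then probe 60 min, both 25 °C | technique = fluorescence polarization, excitation 525 nm, emission 598 nm, BODIPY TMR filters | controls = S159A mutant high control, sample median low control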
# PRMT1 inh conf: PRMT1 (human) inhibition, FP confirmation; shares compounds with PRMT1 inh; recombinant His-PRMT1, activity-based probe fluorescence polarization; inhibition, % at 2.79 µM; actives 42% (n = 3,300); AID 687036;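 active = mean inhibition across replicates above the hit cutoff derived for the earlier primary screen, cut at about 22% in these data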
# Numbers without * were called inactive; . = not tested or not shown.
SMILES,PRMT1 inh,SIAE primary,TCR-CD3 inh,HTRA1 inh,mABHD4 FP,PRMT1 inh conf
Cc1cccc(C(=O)Nc2nc3ncccn3c2-c2ccc(F)cc2)c1,-8,7,.,.,3,.
O=C(Nc1ccc(C(O)(C(F)(F)F)C(F)(F)F)cc1)c1ccc(F)cc1F,-1,-5,.,.,-23,.
O=C(Nc1nnc(-c2cccnc2)s1)c1cnc2ccccc2c1,0,-9,.,.,-5,.
COc1ccccc1NC(=O)C1=C(C)Nc2nc(-c3cccnc3)nn2C1c1ccccn1 (stereo unspecified),-5,-4,-2,3,-4,.
Cc1ccc(NC2=C/C(=N/S(=O)(=O)c3cccs3)c3ccccc3C2=O)cc1,-4,11,10,14,16,.
O=C(OCC(=O)N1N=C(c2ccc(Cl)cc2)CC1c1ccco1)c1cncc(Br)c1 (stereo unspecified),34*,6,0,-32,7,5
COc1ccc(S(=O)(=O)N2CCOCC2)cc1NC(=O)CSc1nnc(C2CC2)n1C1CC1,40*,-6,3,1,8,0
CN1CCc2nc(SCC(=O)Nc3ccc(OC(F)(F)F)cc3)c(C#N)c(-c3cccs3)c2C1,40*,-9,3,-3,-10,41*
Cc1cc(C(=O)CCC(=O)N(C)CC(=O)Nc2c(Cl)cccc2Cl)c(C)s1,28*,4,5,-3,3,1
CCOC(=O)c1c(NC(C)=O)sc2c1CCC(C=O)=C2Sc1ccccc1,31*,9,-4,-11,12,3
CC(C)n1nnnc1C1(C)CCCCC(=O)N1Cc1cccc(C(F)(F)F)c1 (stereo unspecified),-1,0,.,.,-7,.
COC(=O)[C@]12C[C@H](CC(=O)NCCc3ccccc3OC)C(=O)N(CCc3ccc(OC)c(OC)c3)C1=C[C@H](C1CCCC1)O[C@@H]2C,0,-4,.,.,-12,.
Cn1c(SCC(=O)NCCN2CCCCC2)nc2cccnc21,-6,3,.,.,0,.
O=C(N/C(=C\c1ccco1)C(=O)N1CCOCC1)c1ccccc1Cl,29*,-2,-5,7,0,9
CN(Cc1ccccc1)S(=O)(=O)c1cccc(C(=O)OCc2ccccc2Cl)c1,0,5,.,.,-6,.
Cc1ccc2cc(CN(Cc3ccc4c(c3)OCO4)Cc3nnnn3Cc3ccco3)c(=O)[nH]c2c1C,61*,-9,0,-30,11,5
CCOc1ccc(-n2c(SCC(=O)Nc3ccccc3-c3ccccc3)nnc2-c2ccncc2)cc1,0,-4,.,.,-5,.
C=CCn1c(=S)[nH]c2scc(-c3ccc(C)o3)c2c1=O,28*,6,6,-4,-6,16
C=CCN(CC#Cc1ccccc1)CC=C,-7,0,.,.,0,.
COc1ccc(CCNC(=O)c2ccc(-c3ccc([N+](=O)[O-])cc3Cl)o2)cc1,28*,1,3,-29,-1,1
Cc1ccc(-c2csc3nc(C)n(-n4cccc4)c(=O)c23)o1,26*,-3,1,0,-2,7
CC(=O)N(\C=C/C=C/C=C1\Sc2ccccc2C1=O)c1ccccc1,46*,-8,-14,34,-2,26*
O=C(Nc1ccc2ccccc2c1)c1ccccc1[N+](=O)[O-],-4,1,2,-25,1,.
CCOC(=O)c1cc(CC)sc1N1C(=O)CC(Sc2ccccc2C(=O)O)C1=O (stereo unspecified),54*,5,-8,-47,8,56*
N#Cc1c2nc3ccccc3nc2n2cc(NC(=O)c3ccc(F)cc3)ccc12,41*,-10,-14,3,13,14
SMILES,PRMT1 inh,SIAE primary,TCR-CD3 inh,HTRA1 inh,mABHD4 FP,PRMT1 inh conf
O=C(NCCc1ccc2c(c1)OCO2)c1cc(-c2ccccc2)c(N2CCOCC2)s1,7,-3,.,.,-7,.
Cc1ccc(-c2ccc(CCC(=O)O)o2)cc1,40*,3,-4,-1,8,40*
C=CCNC(=O)NCC1CCN(Cc2ccc(OC)cc2)CC1,-1,2,.,.,8,.
CCCCCC[N+](C)(C)CCSSCC[N+](C)(C)CCCCCC,91*,-2,9,0,7,56*
CCn1c2ccccc2c2cc(NC(=O)COC(=O)c3cc(F)cc(F)c3)ccc21,-1,0,.,.,2,.
C=CCN1C(=O)[C@@H](CC(=O)N2CCCC2)[C@]2(C(=O)OC)CCCCC=C12,-3,-8,.,.,-8,.
Cc1cc(C)cc(-n2c3nc4ccccc4nc3c3c(=O)n(Cc4ccco4)cnc32)c1,52*,-11,-3,-26,-18,18
COc1ccc(C(=O)/C=C2/Sc3cc4c(cc3N2C)OCO4)cc1,1,-3,3,1,4,.
COc1ccc(CCNC(=O)CSc2ccc(NC(C)=O)cc2)cc1OC,25*,5,-6,1,6,31*
Cc1cc(NS(=O)(=O)c2ccc(NC(=O)/C=C/c3ccc(C)o3)cc2)nc(C)n1,55*,-4,-1,0,-2,54*
CC(=O)Nc1ncc2c(n1)CC(c1ccco1)CC2=O (stereo unspecified),0,3,5,1,3,.
NS(=O)(=O)c1ccc(CCNC2CC(=O)N(Cc3ccccc3)C2=O)cc1 (stereo unspecified),63*,0,-1,-2,4,9
CCCCc1c(O)nc(SCC(=O)c2ccccc2)n(-c2ccccc2OC)c1=O,40*,5,-6,7,4,14
COc1ccc(NC(=O)CSc2nc(C)cc(=O)[nH]2)cc1OC,-5,9,.,.,-4,.
CC1(C)CC(=O)C=C(Nc2ccc(F)c(Cl)c2)C1,0,-5,7,2,1,.
Cc1ccc(/C=N/n2cc(-c3ccccc3)[nH]c2=S)s1,28*,-1,-6,1,7,16
COc1cc(OC)cc(N2C(=O)CC(N3CCC(C(=O)N4CCCCC4)CC3)C2=O)c1 (stereo unspecified),78*,-4,1,-4,-16,2
Clc1nssc1=Nc1nncs1,97*,2,3,7,0,92*
